Test [1] in a line: Vasorelaxant activity in bovine coronary artery assessed as reduction of U46619-induced contraction. Format: functional, tissue-based, Bos taurus. Summed up:
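Bovine coronary artery rings, precontracted, exposed to compound to obtain a concentration–response for relaxation. The value is the EC50 for vasorelaxation. Bioassay determinations n = 3−5.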

A short description of test [2]: Vasorelaxant activity in bovine coronary artery assessed as reduction of U46619-induced contraction at 10 uM. Set-up: scale not given: the % may be the effect or the level left. Format: functional, Bos taurus. Summed up: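 Precontracted bovine coronary artery rings were exposed to test agent at 10 μM. Relaxation is expressed as a percentage relative to a 14,15-EET control run in the same preparation. Bioassay determinations n = 3−5.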

The target in test [3] is T1, Bifunctional epoxide hydrolase 2 (Homo sapiens, UniProt P34913).
T1 sequence (P34913 whole entry): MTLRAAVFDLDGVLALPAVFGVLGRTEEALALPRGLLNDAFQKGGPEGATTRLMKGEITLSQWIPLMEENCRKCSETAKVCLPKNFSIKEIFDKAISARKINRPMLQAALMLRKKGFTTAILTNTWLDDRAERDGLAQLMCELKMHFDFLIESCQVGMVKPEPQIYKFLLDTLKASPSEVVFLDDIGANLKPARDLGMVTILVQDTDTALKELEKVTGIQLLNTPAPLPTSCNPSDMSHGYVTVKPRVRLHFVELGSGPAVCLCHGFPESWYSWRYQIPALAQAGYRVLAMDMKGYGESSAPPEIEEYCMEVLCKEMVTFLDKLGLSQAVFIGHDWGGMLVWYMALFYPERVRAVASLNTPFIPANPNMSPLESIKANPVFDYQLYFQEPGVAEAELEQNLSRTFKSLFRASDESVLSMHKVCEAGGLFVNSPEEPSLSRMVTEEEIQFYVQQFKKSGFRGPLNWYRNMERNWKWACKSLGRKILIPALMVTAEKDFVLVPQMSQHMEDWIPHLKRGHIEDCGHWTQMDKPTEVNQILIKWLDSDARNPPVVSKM
Briefly: Inhibition of recombinant human sEH using CMNPC substrate by fluoresecent-based assay.

We go through 34 compounds from ChEMBL document CHEMBL3352195, “14,15-Epoxyeicosa-5,8,11-trienoic Acid (14,15-EET) surrogates: carboxylate modifications” (J Med Chem, 2014).

A word on the EC50: it is the midpoint of the concentration-response curve. The IC50 is the concentration that gives 50% inhibition.

Consider `CCCCCC1OC1C/C=C\C/C=C\C/C=C\CCCC(=O)O` (stereo not drawn), for which, in test [1], the EC50 was 2200 nM. Further, in test [2], the Activity is on record as 85%.

For the compound `CCCCCCC(=O)N(CCCC/C=C\CCCCCCC(=O)OCCOCCOCCO)C(C)C`, in test [1], the EC50 stood at 2900 nM. Moreover, the Activity in test [2] is reported as 86%. Moreover, the IC50 in test [3] was over 500 nM.

As for `CCCCCNC(=O)NCCCC/C=C\CCCCCCC(=O)OCCOCCOCCO`, the concentration for a half-maximal effect (EC50) in test [1] was found to be 5100 nM. In addition, the Activity in test [2] is on record as 72%.

For `CCCCNC(=O)C(=O)NCCCC/C=C\CCCCCCC(=O)OCCOCCOCCO`, the EC50 in test [1] was determined as 1500 nM. In addition, the Activity in test [2] is recorded as 104%. For the same compound, the IC50 in test [3] was over 500 nM.

Consider `CCCCCCC(=O)N(CCCC/C=C\CCCCCCC(=O)NCC(=O)O)C(C)C`, for which the EC50 in test [1] came out at 1900 nM. Also, in test [2], the Activity is 95%. Besides, the IC50 in test [3] is over 500 nM.

As for `CCCCCN(C)C(=O)N(C)CCCC/C=C\CCCCCCC(=O)NCC(=O)O`, the EC50 in test [1] is 2750 nM. In addition, the Activity in test [2] amounted to 92%. Besides, the IC50 in test [3] is over 500 nM.

Take `CCCCCNC(=O)NCCCC/C=C\CCCCCCC(=O)N[C@@H](CC(=O)[O-])C(=O)[O-].[Na+].[Na+]`: in test [1], the EC50 amounted to 1600 nM. Further, the Activity in test [2] turned out to be 91%.

For `CCCCCNC(=O)NCCCC/C=C\CCCCCCC(=O)NS(=O)(=O)c1ccccc1`, the EC50 in test [1] was 6000 nM. The Activity in test [2] is recorded as 73%.

Consider `CCCCCNC(=O)NCCCC/C=C\CCCCCCC(=O)NS(C)(=O)=O`, for which the EC50 in test [1] turned out to be 6700 nM. The Activity in test [2] worked out at 61%.

Turning to `CCCCCNC(=O)NCCCC/C=C\CCCCCNS(=O)(=O)c1ccccc1`, the EC50 in test [1] amounted to 3400 nM.

With `CCCCCNC(=O)NCCCC/C=C\CCCCCCP(=O)([O-])[O-].[Na+].[Na+]`, in test [1], the EC50 is over 10000 nM. Besides, the Activity in test [2] is 71%.

`CCCCCNC(=O)NCCCC/C=C\CCCCCCS(=O)(=O)[O-].[Na+]`: in test [1], the EC50 was 7600 nM. In addition, in test [2], the Activity was found to be 63%.

For `CCCCCNC(=O)NCCCC/C=C\CCCCCSc1ccccc1O`, the EC50 in test [1] was over 10000 nM.

For `CCCCCNC(=O)NCCCC/C=C\CCCCCS(=O)(=O)c1ccccc1O`, in test [1], the EC50 was 5000 nM.

Turning to `CCCCCNC(=O)NCCCC/C=C\CCCCCSc1nnn[nH]1`, the EC50 in test [1] was determined as 3700 nM.

As to `CCCCCNC(=O)NCCCC/C=C\CCCCCSc1ncn[nH]1`, in test [1], the EC50 stood at 9800 nM.

As for `CCCCCNC(=O)NCCCC/C=C\CCCCC[S+]([O-])c1ncn[nH]1` (stereo not drawn), the EC50 in test [1] is 3500 nM.

`CCCCCNC(=O)NCCCC/C=C\CCCCCS(=O)(=O)c1ncn[nH]1`: in test [1], the EC50 was 3100 nM.

Turning to `CCCCCCC(=O)N(CCCC/C=C\CCCCCCc1nnn[nH]1)C(C)C`, the EC50 in test [1] came out at 1000 nM. In test [2], the Activity was 74%. Also, the IC50 in test [3] was over 500 nM.

As for `CCCCCNC(=O)NCCCC/C=C\CCCCCCc1nnn[nH]1`, the EC50 in test [1] came out at 180 nM. In addition, the Activity in test [2] stood at 119%.

As for `CCCCCNC(=O)NCCCC/C=C\CCCCCCCc1nnn[nH]1`, the EC50 in test [1] stood at 1100 nM. Further, the Activity in test [2] stood at 110%.

In the case of `CCCCNC(=O)C(=O)NCCCC/C=C\CCCCCCc1nnn[nH]1`, in test [1], the EC50 was determined as 1700 nM. In addition, the Activity in test [2] is 96%. In test [3], the half-maximal inhibitory concentration (IC50) is over 500 nM.

As to `CCCCCNC(=O)NCCCC/C=C\CCCCCCc1noc(=O)[nH]1`, the EC50 in test [1] turned out to be 1100 nM. Moreover, in test [2], the Activity is on record as 89%.

As to `CCCCCNC(=O)NCCCC/C=C\CCCCCCC1=NOS(=O)N1` (stereo not drawn), the EC50 in test [1] is 340 nM. Moreover, in test [2], the Activity turned out to be 109%.

`CCCCCCC(=O)N(CCCC/C=C\CCCCCCC1=NOS(=O)N1)C(C)C` (stereo not drawn): the EC50 in test [1] was 320 nM. Further, the Activity in test [2] was determined as 109%. Besides, the IC50 in test [3] was over 500 nM.

On to `CCCCNC(=O)C(=O)NCCCC/C=C\CCCCCCc1noc(=S)[nH]1`, for which, in test [1], the EC50 was 360 nM. For the same compound, the Activity in test [2] amounted to 116%. For the same compound, in test [3], the IC50 was over 500 nM.

As for `CCCCCNC(=O)NCCCC/C=C\CCCCCCc1noc(=S)[nH]1`, the EC50 in test [1] was 3300 nM. In test [2], the Activity is given as 93%.

As for `CCCCCNC(=O)NCCCC/C=C\CCCCCCc1nsc(=O)[nH]1`, the EC50 in test [1] stood at 2400 nM. The Activity in test [2] stood at 54%.

As for `CCCCCNC(=O)NCCCC/C=C\CCCCCC1SC(=O)NC1=O` (stereo not drawn), the EC50 in test [1] is over 10000 nM.

For the compound `CCCCCNC(=O)NCCCC/C=C\CCOc1cccc2sc(NC(C)=O)nc12`, the EC50 in test [1] is 3300 nM.

With `CCCCCCC(=O)N(CCCCCOc1cccc2sc(NC(C)=O)nc12)C(C)C`, in test [2], the Activity turned out to be 96%. In addition, the IC50 in test [3] was over 500 nM.

With `CCCCCNC(=O)NCCCCCOc1cccc2sc(NC(C)=O)nc12`, the EC50 in test [1] turned out to be 900 nM. Besides, the Activity in test [2] is reported as 73%. Also, the IC50 in test [3] is over 500 nM.

`CCCCNC(=O)C(=O)NCCCCCOc1cccc2sc(NC(C)=O)nc12`: the EC50 in test [1] is 2400 nM. The Activity in test [2] came to 96%. For the same compound, in test [3], the IC50 is over 500 nM.

As for `CCCCCNC(=O)NCCCC/C=C\CCCCOCC(=O)O`, in test [2], the Activity is 49%.
